Assay outcomes deposited in PubChem by several laboratories.
KCNQ1 inh = inhibitors of human KCNQ1 channel, primary screen, cell-based, thallium flux, high-throughput; 310,000 compounds, 1.3% hits; CHO-K1 KCNQ1, FluxOR thallium flux fluorescence; active compounds read high; Potassium voltage-gated channel subfamily KQT member 1 (Homo sapiens), P51787; B-score at 10 µM;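 active = compounds whose thallium flux B-score, printed positive for inhibition, exceeds three library SD while starting fluorescence stays within three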;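 note: channel opened by potassium depolarization with thallium stimulus after 20 min compound exposure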
KCNK9 inh = KCNK9 potassium channel inhibitors, primary screen, HEK293 cells, thallium flux; B-score at 10 µM; 310,000 compounds, 1.2% hits; AID 488922, 2010; FluxOR thallium flux fluorescence; active compounds read low; Potassium channel subfamily K member 9 (Homo sapiens), Q9NPC2;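 active = ratio B-score over 3 SD below the library mean, with starting fluorescence within 5 SD of its mean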;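 note: negative B-score means less thallium flux so channel inhibition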
Target sequence (Q9NPC2 whole entry, looked up): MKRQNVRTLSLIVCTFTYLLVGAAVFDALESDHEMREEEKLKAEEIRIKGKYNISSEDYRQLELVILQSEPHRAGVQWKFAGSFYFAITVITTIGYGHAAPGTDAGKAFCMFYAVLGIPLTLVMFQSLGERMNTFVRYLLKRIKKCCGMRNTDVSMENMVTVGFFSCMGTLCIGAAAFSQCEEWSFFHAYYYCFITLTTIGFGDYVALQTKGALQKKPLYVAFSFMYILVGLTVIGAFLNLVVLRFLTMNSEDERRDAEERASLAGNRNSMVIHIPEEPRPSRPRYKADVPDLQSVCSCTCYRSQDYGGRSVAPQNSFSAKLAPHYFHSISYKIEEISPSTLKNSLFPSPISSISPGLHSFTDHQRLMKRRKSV
KCNK3 inh = human KCNK3 channel inhibitors, primary screen, CHO cells, FluxOR thallium flux, B-score; FluxOR fluorescence; active compounds read low; B-score at 10 µM; 340,000 compounds, 0.84% hits; AID 602410, 2012;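 active = B-score under library mean minus 4 SD, starting fluorescence ratio at most library mean plus 5 SD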;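 note: more negative B-score means stronger inhibition of thallium flux through KCNK3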
hERG protect = hERG rescue from dofetilide block, primary screen, cell-based, CHO-hERG, FluxOR thallium flux, dofetilide IC70; AID 1511, 2009; Voltage-gated inwardly rectifying potassium channel KCNH2 (Homo sapiens), Q12809; activation (rescue from dofetilide block), less the hit threshold, % at 10 µM; 310,000 compounds, 0.51% hits; dofetilide IC70 present;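 active = activation above the mean of controls blocked by dofetilide plus 5 SD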;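 note: thallium influx through hERG after potassium depolarization seen as dye fluorescence rise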
Cl transport mod = KCC2 cotransporter modulators, thallium flux, primary screen, cell-based, HEK293 KCC2, FluoZin-2 fluorescence, MLSMR. AID 1456, 2008. B-score of Tl+ flux slope (higher = more flux/activation; lower = inhibition) at 10 µM. KCC2 cells, thallium flux FluoZin-2 fluorescence. 190,000 compounds, 2.2% hits. Solute carrier family 12 member 5 (Homo sapiens), Q9H2X9;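 active = thallium flux slope and its plate-corrected score both differing from the plate sample mean at a set confidence after two filtering rounds, in either direction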;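 note: slope of fluorescence scaled to starting intensity during 10 to 20 s after thallium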
KCNQ1 pot = potentiators or activators of KCNQ1 channel, primary screen, cell-based, thallium flux, high-throughput | Potassium voltage-gated channel subfamily KQT member 1 (Homo sapiens), P51787 | CHO-K1 KCNQ1, thallium flux FluxOR fluorescence; active compounds read high | B-score at 10 µM | 310,000 compounds, 0.35% hits | AID 2648, 2010;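 active = fluorescence ratio B-score, a plate-corrected score, at least three library SD, with initial intensity B-score within 5 SD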
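Assay system: CHO-K1 cells stably expressing KCNQ1. Medium: assay buffer for compound exposure, DMSO matched across wells. Timing: 37 °C overnight plating, 90-min dark dye load, 20-min compound pretreatment. Signal: kinetic FluxOR fluorescence, 10 s baseline plus 110 s post-stimulus.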
KCNK3 confirm = retest of human KCNK3 channel inhibitors, confirmation, CHO cells, FluxOR thallium flux, triplicate; shares compounds with KCNK3 inh; FluxOR fluorescence; 0% buffer, 100% carvedilol maximal block; ratio percent of control, % at 10 µM; 2,400 compounds, 99% hits;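 active = ratio percent of control, averaged over triplicates, above buffer control mean plus 5 SD, cut at about 64% in these data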;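 note: ratio is the fluorescence rise from min to max over baseline after thallium stimulus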
KCNK3 noninduced = thallium flux inhibition in non-induced cells, primary screen, counter-screen for KCNK3 inhibitor project, cell-based, non-induced KCNK3 line, FluxOR thallium, triplicate; 2,400 compounds, 40% hits; shares compounds with KCNK3 inh; non-induced KCNK3 parental cells; active compounds read low; thallium flux ratio (lower = more inhibition) at 10 µM;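 active = thallium flux ratio, averaged over three wells, more than 5 SD below the buffer control mean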;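 note: host cells are CHO cells without KCNK3 induction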
Numbers stand for hits; n = inactive; x = no result given. Sampled rows, rich in hits. Any-hit rate of the full collection: about 4.1%.

SMILES	KCNQ1 inh	KCNK9 inh	KCNK3 inh	hERG protect	Cl transport mod	KCNQ1 pot	KCNK3 confirm	KCNK3 noninduced
CC(NC(=O)COC(=O)c1cccnc1Cl)C12CC3CC(CC(C3)C1)C2 (stereo not drawn)	x	x	n	x	x	x	x	x
O=C(c1ccco1)N1CCN(C2c3ccccc3-c3ccccc32)CC1	n	n	n	n	x	n	x	x
Cc1cc(C)c(NC(=O)/C(=C/c2ccco2)c2ccccc2)c(C)c1	n	n	-9	n	n	n	108	n
Cc1ccc(C)c(N2CCN(S(=O)(=O)c3ccc(-c4cc(C)no4)s3)CC2)c1	n	n	n	n	x	n	x	x
COc1ccc(-c2[nH]ncc2N=Nc2ccccc2)cc1	n	n	-9.2	n	n	n	88	n
CC(OC(=O)C1CCC1)C(=O)Nc1cc(Cl)cc(Cl)c1 (stereo not drawn)	n	n	-9	n	x	n	96	n
CCc1cccc(OCCn2nc(C(=O)O)c3ccccc3c2=O)c1	n	n	n	n	n	n	x	x
CC(C)CN(C(=O)CSc1nc(N)cc(N)n1)C1CCS(=O)(=O)C1 (stereo not drawn)	x	x	n	x	x	x	x	x
CCCCn1c(SCC(=O)N2CCOCC2)nnc1-c1ccoc1C	n	n	n	n	n	n	x	x
COCCN(C(=O)c1ccco1)c1nc(-c2ccccc2)cs1	n	n	-10	n	x	n	92	0.15
CCNc1ccc(S(=O)(=O)NCCN(C)C)cc1[N+](=O)[O-]	n	n	n	n	n	n	x	x
C[C@@H](NCCc1ccc(O)cc1)[C@@H](O)c1ccc(O)cc1	n	n	n	n	x	n	x	x
CC(Sc1nc(N)cc(=O)[nH]1)C(=O)Nc1sc2c(c1C#N)CCCC2 (stereo not drawn)	n	n	n	n	n	n	x	x
Cc1cccc(C(=O)Nc2cccc3cccnc23)c1	n	n	n	n	x	n	x	x
CCCN1C(=O)/C(=C/c2ccc(C)s2)SC1=Nc1ccc(OC)cc1	n	n	-9	n	n	n	114	n
COc1cc(/C=C(\C#N)c2nc3ccccc3[nH]2)cc(OC)c1O	n	n	-16	n	x	n	n	n
C=CCc1c(C)nc2ccc(C(=O)OCC)cc2c1Cl	n	n	n	n	n	n	x	x
Oc1cccc(Nc2nc(O)c(/C=C3\C=Nc4ccccc43)s2)c1	x	x	-15	x	n	x	148	0.083
CCC(NC(=O)c1cc(COc2cncc(Cl)c2)on1)c1ccncc1 (stereo not drawn)	n	n	n	n	x	n	x	x
CN(C)c1cccc(C(=O)OCc2cc(=O)oc3cc(O)ccc23)c1	n	n	-9	n	n	n	113	n
C[C@H](CO)N1C[C@H](C)[C@@H](CN(C)C)Oc2c(NC(=O)C3CC3)cccc2C1=O	x	x	n	x	x	x	x	x
O=C(O)c1ccc(N2C(=O)CC(N3CCN(c4ccc(Cl)cc4)CC3)C2=O)cc1 (stereo not drawn)	n	n	n	n	x	n	x	x
CCN1C(=O)C(CC(=O)Nc2ccc(OC)cc2)N(CCc2ccccc2)C1=S (stereo not drawn)	n	n	-8.8	n	n	n	113	n
O=C(Nc1ccccc1Cl)N1CCCN(c2nc(-c3ccccc3)ns2)CC1	n	-7	-12	n	x	n	112	n
Cc1ccc(C(=O)Nc2cccc3cccnc23)cc1C	n	n	-9.9	n	x	n	95	n
SMILES	KCNQ1 inh	KCNK9 inh	KCNK3 inh	hERG protect	Cl transport mod	KCNQ1 pot	KCNK3 confirm	KCNK3 noninduced
CCCNC(=O)CSc1nc2ccccc2c(=O)n1CCC	n	n	-8.8	n	n	n	86	n
O=C(COC(=O)c1cncc(Br)c1)NC1CC1	n	n	n	n	x	n	x	x
Cc1ccc(-c2cc(C(=O)N3CCCCC3)c3ccccc3n2)cc1C	n	n	-8.9	n	x	n	85	0.15
COc1nc2ccccc2nc1N1CCN(c2ccc(F)cc2)CC1	n	n	-9.8	n	x	n	113	n
CC(C)Oc1cccc(C(=O)C2CCCN(Cc3ccc4nonc4c3)C2)c1 (stereo not drawn)	n	n	-12	n	n	n	127	0.14
COc1ccc(/C=C/C(=O)NCCCc2ccccc2)cc1	n	n	n	n	n	n	x	x
COc1ccc(-c2cnc(SCC(=O)Nc3ccc4c(c3)OCO4)n2Cc2ccco2)cc1	n	n	n	n	n	n	x	x
O=C1CCCCC1C(Nc1ccc(Cl)cc1)c1ccccc1 (stereo not drawn)	n	n	n	n	n	n	x	x
CCCCCCC(=O)NCC(=O)OCC(=O)c1ccccc1	n	n	n	n	n	n	x	x
CSCCC(NC(=O)c1ccc([N+](=O)[O-])cc1Cl)C(=O)OCC(=O)NCC(F)(F)F (stereo not drawn)	n	n	n	n	n	n	x	x
Cc1ccc(S(=O)(=O)/N=C(/NC(=S)Nc2ccccc2)c2ccccc2)cc1	n	n	n	n	n	n	x	x
COCCC(=O)N1CCCC(C(=O)c2ccc3c4c(cccc24)CC3)C1 (stereo not drawn)	n	n	-11	n	n	n	86	0.15
CC(C)(C)C(=O)Nc1ccccc1C(=O)NCc1ccco1	n	n	-9.3	n	n	n	65	n
CCN(CC(=O)N1CCN(c2ccccc2)CC1)S(=O)(=O)c1ccc(C)cc1	n	n	n	n	n	n	x	x
O=C(Nc1ccccc1N1CCOCC1)C1(c2ccc(Cl)cc2)CCC1	n	n	-11	n	n	n	100	n
Cc1ccc(S(=O)(=O)N2CCCCC2CCNC(=O)C(=O)NC2CCCC2)cc1 (stereo not drawn)	n	n	n	n	x	n	x	x
Cc1nn2c(NC(C)C)c3c(nc2c1-c1ccccc1)CCC3	n	n	-8.9	n	n	n	94	n
COc1ccc(C(=S)N2CCOCC2)cc1OC(=O)c1ccc([N+](=O)[O-])cc1	n	n	n	n	x	n	x	x
Cc1cc(NC(=O)Cc2ccccc2)nc2c1c(=O)oc1ccccc12	n	n	n	n	n	n	x	x
